Source: PubChem BioAssay (The Scripps Research Institute Molecular Screening Center)
CHO-K1 Ca ag – M1 agonist counterscreen hit in parental CHO-K1 cells | Fluo-8 calcium fluorescence; scaled to maximal ATP response, vehicle zero | activation, % at 3 µM | actives 0.48% (n = 360,000); in the data active = activation above about 15%;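 also: untransfected CHO-K1 host cells lacking M1 receptor as counterscreen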
OX1R antag-1 – blocks the human orexin 1 receptor; O43613; CHO/OX1R cells, Fluo-8 calcium fluorescence, orexin A; inhibition, % at 5 µM; actives 0.43% (n = 330,000); AID 434989;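 active = inhibition above its plate's threshold, mean inhibition of all tested compounds on the plate plus 3 SD, cut at about 37% in these data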
Target sequence (O43613 whole entry, looked up): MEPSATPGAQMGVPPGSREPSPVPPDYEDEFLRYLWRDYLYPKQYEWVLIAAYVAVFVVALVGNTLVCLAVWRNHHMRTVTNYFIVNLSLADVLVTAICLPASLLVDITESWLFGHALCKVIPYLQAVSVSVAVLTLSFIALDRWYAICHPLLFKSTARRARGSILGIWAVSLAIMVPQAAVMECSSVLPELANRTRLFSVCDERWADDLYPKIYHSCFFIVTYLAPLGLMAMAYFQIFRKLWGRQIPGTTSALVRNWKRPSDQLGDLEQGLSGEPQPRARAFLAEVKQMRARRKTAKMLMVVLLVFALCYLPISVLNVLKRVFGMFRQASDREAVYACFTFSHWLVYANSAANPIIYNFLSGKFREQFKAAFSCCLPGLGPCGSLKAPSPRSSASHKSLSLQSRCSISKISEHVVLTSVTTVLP
CHO parental Ca – counter-screen: ATP calcium response change in parental CHO cells | parental CHO-K1, ATP-induced calcium, Fluo-8 fluorescence | inhibition, % at 5.6 µM | actives 0.63% (n = 330,000) | AID 463079;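 active = inhibition above that plate's mean sample inhibition plus 3 SD, cut at about 26% in these data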
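Material: Parental CHO cells | Reagent: ATP | Compound dosing: Single nominal dose of 5.6 µM per compound | Detection: Intracellular calcium via Fluo-8 no-wash fluorescent dye | Read-out: % inhibition of ATP-induced calcium mobilization | Benchmarks: Low control ATP plus DMSO, high control DMSO only | Replicates: Singlicate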
OX1R antag-2 – OX1R (human) antagonism | O43613 | OX1R-expressing cells, FRET antagonist read-out | inhibition, % at 6.6 µM | actives 1.8% (n = 330,000) | AID 485270; in the data active = inhibition mostly above about 38%, no sharp cut-off; inactive = mostly below about 40%
M1 PAM parental – counter-screen for M1 PAMs: effect in parental CHO-K1 cells; ATP EC20, Fluo-8 calcium fluorescence; 0% at ATP EC20, 100% at ATP max; activation, % at 3 µM; actives 0.02% (n = 360,000); AID 602247;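 active = activation above the run cutoff, the mean activation of all test compounds plus 3 SD, cut at about 40% in these data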;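 also: peak over basal fluorescence ratio in a 140 s read after ATP addition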
CHO-K1 Ca antag – M1 antagonist counterscreen hit in parental CHO-K1 cells; ATP-induced calcium, Fluo-8 fluorescence; inhibition, % at 3 µM; actives 0.6% (n = 360,000); AID 602250;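 active = inhibition above a per-plate cutoff, the plate's mean sample inhibition plus 3 SD, cut at about 24% in these data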
Of the large screens only hits and unclear results are named; the others gave an inactive call. Most compounds without a hit are left out; they make up all but 2.9% or so of the library.

CN(CC(=O)Nc1ccc(F)cc1)C(=O)Cn1cnc2ccc(Cl)cc2c1=O	none
CN(C)C1(CN=Cc2cc(Cl)cc([N+](=O)[O-])c2O)CCCCC1	OX1R antag-2 43
Cc1ccc2nc(NC(=O)CCNS(=O)(=O)c3cccs3)sc2c1	none
CN1CCN(C(=O)/C(=C/c2ccc([N+](=O)[O-])cc2)NC(=O)c2ccccc2)CC1	none
O=C(Nc1ccccc1C(=O)NC1CC1)c1ccccc1F	none
Nc1nonc1C(=O)NCCN=Cc1cc(Cc2ccccc2)cc(Br)c1O	CHO parental Ca 62
CCOC(=O)C1=C(O)C(=O)N(c2ccc(S(N)(=O)=O)cc2)C1c1ccc([N+](=O)[O-])cc1 (centres undefined)	none
Cc1noc(C)c1CSCC(=O)Nc1nc2c(F)cc(F)cc2s1	none
OCCCNC(=S)Nc1ccc2nc(-c3ccccn3)c(-c3ccccn3)nc2c1	OX1R antag-2 75
Cc1cc(/C=N/Nc2nc(N)ncc2[N+](=O)[O-])c(C)n1-c1ccccc1F	OX1R antag-2 44 (no result: CHO-K1 Ca ag, M1 PAM parental, CHO-K1 Ca antag)
C[C@@H]1CC[C@]2(C(=O)O[C@@H]3O[C@H](CO)[C@@H](O)[C@H](O)[C@H]3O)CC[C@]3(C)C(=CCC4[C@@]5(C)CC[C@H](O[C@@H]6OC[C@H](O)[C@H](O[C@@H]7O[C@H](CO)[C@@H](O)[C@H](O)[C@H]7O)[C@H]6O)C(C)(C)C5CC[C@]43C)C2[C@]1(C)O (some centres undefined)	none
O=C(N/N=C/c1ccc([N+](=O)[O-])s1)c1cccc(Br)c1	none
CSCC(=O)NC1CCCc2c1cnn2-c1cc(F)cc(F)c1 (centres undefined)	none (no result: OX1R antag-1, CHO parental Ca, OX1R antag-2)
O=C1c2ccccc2C(=O)N1CC(O)Cn1nnc2ccccc21 (centres undefined)	none
CC(=O)Nc1ccc(S(=O)(=O)NN=CCCc2ccccc2)cc1	none (no result: OX1R antag-1, CHO parental Ca, OX1R antag-2)
CC1=CC(C)(C)N(S(=O)(=O)c2ccc(C)cc2)c2cc(C)ccc21	CHO parental Ca 49
C/C(COc1ccccc1)=N\NC(=O)c1nnn(-c2nonc2N)c1CSc1ccccc1	OX1R antag-2 60.2
CN(C)CCCNc1nc2cc(-c3ccc(F)cc3)sc2c(=O)n1C	none (no result: OX1R antag-1, CHO parental Ca, OX1R antag-2)
Cc1ccc(NC(=O)CSc2nnnn2C2CC2)cc1S(=O)(=O)N1CCOCC1	none (no result: OX1R antag-1, CHO parental Ca, OX1R antag-2)
N=c1c(C(=O)NCCN2CCOCC2)cc2c(=O)n3ccccc3nc2n1CCCN1CCOCC1	OX1R antag-2 69
CN(C)/C=C/c1oc2ccc(O)cc2c1[N+](=O)[O-]	OX1R antag-2 52.5
CC(=O)c1ccc(N(C(=O)CS(=O)CC(=O)Nc2ccc(F)cc2)C(C(=O)NC2CCCCC2)c2cccs2)cc1 (centres undefined)	CHO-K1 Ca antag 25
Cn1nc(C(F)(F)F)c(-c2cccc(C(F)(F)F)c2)c1NC(=O)Nc1ccc(F)cc1	CHO-K1 Ca ag 15.3, CHO-K1 Ca antag 33.2
Cn1cc(SCC(=O)NCCc2ccccc2)c2ccccc21	none
COC(=O)c1sc(NC(=O)c2ccc(Cn3cc(Cl)cn3)o2)c(C#N)c1C	OX1R antag-2 71.8
COCCN(CC(=O)Nc1ccccc1C(F)(F)F)C(=O)/C=C/c1ccc2ccccc2n1	OX1R antag-2 53
COc1cccc(NC(=O)Nc2ccncc2)c1	none
CC(C)C(c1nnnn1C(C)(C)C)N1CCC(Cc2ccccc2)CC1 (centres undefined)	CHO parental Ca 42
COc1ccc(NS(=O)(=O)c2ccc(C(=O)NCC3(N4CCOCC4)CCCCC3)cc2)cc1	CHO-K1 Ca ag 15.5
C/C(=N\Nc1nc2ccccc2s1)c1cccs1	OX1R antag-2 56
C/C(=N\Nc1nc2ccccc2nc1C)c1ccccc1O	OX1R antag-2 64.1
CCCCNC(=O)C1(C)CCC(=O)N1c1cc(C(C)(C)C)nn1C (centres undefined)	CHO-K1 Ca antag 32.1 (no result: OX1R antag-1, CHO parental Ca, OX1R antag-2)
O=C(NC1CCC(Oc2ccc(C(=O)O)cc2)CC1)NC12CC3CC(CC(C3)C1)C2 (centres undefined)	none
CC(=O)c1cccc(Nc2ncnc3ccc(Br)cc23)c1	OX1R antag-2 73.5
O=[N+]([O-])c1cc(Br)c(O)c(C=Nc2ccc(N3CCOCC3)cc2)c1	OX1R antag-2 66
Cn1c(NCCOc2ccccc2Cl)nc2cc(-c3ccc(F)cc3)sc2c1=O	none (no result: OX1R antag-1, CHO parental Ca, OX1R antag-2)
O=[N+]([O-])c1ccc(Oc2cnc3ccccc3n2)cc1	none
Cc1ccc(C(=O)C2CCN(S(=O)(=O)c3ccc(C(=O)O)cc3)CC2)cc1	none
O=C(CSc1nc2ccccc2c(=O)n1CCCN1CCOCC1)Nc1ccccc1OC(F)F	none
COc1ccccc1C(=O)Nc1ccc2c(c1)nc(CN1CCN(C(C)=O)CC1)n2C	CHO-K1 Ca antag 24.2
O=S(=O)(Nc1ccc(Nc2ccccc2)cc1)c1ccc(F)cc1	CHO-K1 Ca antag 24
Cc1ccc(S(=O)(=O)NN2C(=O)/C(=C/c3cccs3)SC2=S)cc1	CHO-K1 Ca antag 26
CC(C)(C)C(=O)NCc1ccc(C(=O)CN2C(=O)NC3(CCCC3)C2=O)s1	none (no result: OX1R antag-1, CHO parental Ca, OX1R antag-2)
CCOc1ccccc1NC(=O)c1nc(S(=O)(=O)Cc2ccccc2)ncc1Cl	none
COc1ccc([C@@H]2CC=C(C(=O)O)[C@H](c3ccc(Br)cc3)N2S(=O)(=O)c2ccccc2C)cc1	OX1R antag-2 53
CCCC[n+]1ccn(C2=C([O-])c3ccccc3C(=O)/C2=N\S(=O)(=O)c2ccc(Cl)cc2)c1	OX1R antag-2 46.8
CCCCC(=O)OCC(=O)Nc1cccc(S(=O)(=O)NC2=NCCCCC2)c1	none
COc1cccc(NC(=O)Nc2ccc(C)c(Cl)c2)c1	OX1R antag-1 38.5, CHO parental Ca 90.1
CCN(c1ccccc1)S(=O)(=O)c1cc(C(=O)OC2CCOC2=O)ccc1C (centres undefined)	none
COc1ccccc1CC(=O)Nc1cccc(C(=O)Nc2nccs2)c1	OX1R antag-2 49.0
COC(=O)c1ccc(OC)c(CSc2nnc(COc3ccc(Cl)cc3)o2)c1	CHO-K1 Ca antag 24.0
COC(=O)C[C@H]1C[C@@H]2c3cc(NC(=O)CN(C)C)ccc3O[C@@H]2[C@H](CO)O1	none (no result: OX1R antag-1, CHO parental Ca, OX1R antag-2)
O=C1/C(=C/c2cccc(F)c2)SC(=S)N1NS(=O)(=O)c1ccccc1	none
Cc1ccc(C2C=CC(C#N)=CN2Cc2ccccc2)cc1 (centres undefined)	none (no result: OX1R antag-1, CHO parental Ca, OX1R antag-2)
CCOCCCn1c(C)nc2c(c1=O)c1nc3ccccc3nc1n2-c1ccc(C)cc1	none
COc1ccc(CCNC(=O)c2ccccc2NC(=O)C2=C(C)OCCS2)c(OC)c1	OX1R antag-2 64.0
CC(/C=C/c1cccc([N+](=O)[O-])c1)=N/NC(=O)c1cccnc1	none
Nc1nnc(SCc2nnc(-c3ccccc3)o2)s1	none
COc1ccc(CNC(=O)Nc2nc(C(N)Cc3ccc(C(F)(F)F)cc3)cs2)cc1 (centres undefined)	none (no result: OX1R antag-1, CHO parental Ca, OX1R antag-2)
Cc1ccc(S(=O)(=O)NCC(=O)N/N=C/c2ccccc2O)cc1	none
O=C(CSCc1nc2ccccc2[nH]1)Nc1ccc2ccccc2c1	none
Cc1nnc(SCC(=O)NC(C)(C)C)n1NCc1cccc(Br)c1	none
COc1ccccc1CNC(=O)Cn1cccc1C(=O)c1ccccc1	none
